# Compound activity deposited in PubChem by several laboratories.
# An excerpt weighted towards active compounds, which were near 1.3% of everything screened.
# PLCb3 inh: inhibitors of human phospholipase C beta3. Q01970. Purified PLC-beta3, fluorogenic substrate, fluorescence. inhibition, % at 12.2 µM. 370,000 compounds, 0.18% hits. AID 720704;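 further: 0% = median of compound wells on plate and 100% = full blocker control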
# Target sequence (Q01970 whole entry, looked up): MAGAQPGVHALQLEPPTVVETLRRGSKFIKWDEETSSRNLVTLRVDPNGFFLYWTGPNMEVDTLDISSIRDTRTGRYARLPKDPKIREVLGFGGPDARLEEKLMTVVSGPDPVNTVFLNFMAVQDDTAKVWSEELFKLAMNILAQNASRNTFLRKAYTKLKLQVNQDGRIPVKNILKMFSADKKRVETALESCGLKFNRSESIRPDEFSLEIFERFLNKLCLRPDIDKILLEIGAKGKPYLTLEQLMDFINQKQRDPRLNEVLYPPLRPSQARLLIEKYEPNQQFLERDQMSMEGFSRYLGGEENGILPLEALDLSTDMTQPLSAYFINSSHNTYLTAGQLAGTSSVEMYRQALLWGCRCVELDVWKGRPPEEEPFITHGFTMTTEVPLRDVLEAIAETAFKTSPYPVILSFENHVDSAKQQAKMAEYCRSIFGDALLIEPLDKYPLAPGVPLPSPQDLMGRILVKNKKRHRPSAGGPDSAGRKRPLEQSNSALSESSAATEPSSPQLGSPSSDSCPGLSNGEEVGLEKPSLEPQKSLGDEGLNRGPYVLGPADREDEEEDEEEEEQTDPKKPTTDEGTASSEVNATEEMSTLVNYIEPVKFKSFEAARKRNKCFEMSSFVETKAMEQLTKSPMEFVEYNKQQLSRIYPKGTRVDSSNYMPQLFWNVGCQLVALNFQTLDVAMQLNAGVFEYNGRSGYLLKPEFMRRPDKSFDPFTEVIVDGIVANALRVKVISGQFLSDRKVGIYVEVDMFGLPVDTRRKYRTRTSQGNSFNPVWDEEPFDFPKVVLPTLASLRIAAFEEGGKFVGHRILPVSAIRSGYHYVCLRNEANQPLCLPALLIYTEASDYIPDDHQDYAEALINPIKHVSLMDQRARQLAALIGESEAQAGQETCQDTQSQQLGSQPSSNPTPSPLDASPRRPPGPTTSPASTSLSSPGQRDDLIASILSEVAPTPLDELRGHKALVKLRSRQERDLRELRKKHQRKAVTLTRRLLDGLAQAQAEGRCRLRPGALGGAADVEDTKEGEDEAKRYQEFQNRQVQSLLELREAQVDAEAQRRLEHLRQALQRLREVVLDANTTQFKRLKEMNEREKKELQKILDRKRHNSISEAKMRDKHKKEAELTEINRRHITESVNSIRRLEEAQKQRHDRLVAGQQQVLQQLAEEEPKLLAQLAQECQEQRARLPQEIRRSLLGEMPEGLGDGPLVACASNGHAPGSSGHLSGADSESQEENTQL
# NTR1 ag: agonists of human neurotensin receptor NTR1; P30989; NTR1-U2OS beta-arrestin-GFP spot imaging, agonist mode; activation, % at 20 µM; 330,000 compounds, 0.17% hits;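 active means activation at or above 40% of the spot to cytoplasm intensity ratio, with at least 20 cells analyzed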;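 further: 0% = DMSO without peptide and 100% = 100 nM NTR1 peptide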
# PLC-gamma1 inh: PLC-gamma1 (human) inhibition, primary screen; purified PLC-gamma1, fluorogenic substrate, fluorescence; inhibition, % at 12.2 µM; 370,000 compounds, 0.84% hits; AID 720700; in the data active means inhibition above about 9.5%
# Arrestin-AP2 inh: blocks beta-arrestin peptide binding to AP2 adaptin | inhibition, % at 10 µM | FITC-arrestin peptide / GST-AP2 beads, flow cytometry; AP2 beta2 appendage carries R879A mutation | 340,000 compounds, 0.31% hits;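 active means inhibition above a set limit, near 3 SD of compounds lacking own fluorescence, cut at about 54% in these data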;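 further: plate controls were DMSO wells for no effect and 5 µM unlabelled arrestin peptide for full effect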
#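 System: GST-AP2 R879A bound to glutathione beads, E. coli-expressed. Also added: 50 nM FITC-arrestin peptide. Schedule: compound with beads 12 min RT, then probe 1 h RT. Signal: bead flow cytometry, FITC channel. Read-out basis: percent response.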
# PLCg1 ctr: inhibits human PLC-gamma1 in PLC-beta3 counter-screen. shares compounds with PLC-gamma1 inh. purified PLC-gamma1, fluorogenic substrate, fluorescence. inhibition, % at 12.3 µM. 3,300 compounds, 3.1% hits; in the data active means inhibition above about 9.5%
# PLCbeta3 conf: confirmation of human PLC-beta3 inhibitors; shares compounds with PLC-gamma1 inh; purified PLC-beta3, fluorogenic substrate fluorescence; inhibition, % at 12.3 µM; 3,300 compounds, 1% hits; AID 743261
# * hit, by the source's call; / = no result shown. Unless noted, no stated cut-off is given here; in the data, active means inhibition above about 11%; inactive means the rest.
SMILES,PLCb3 inh,NTR1 ag,PLC-gamma1 inh,Arrestin-AP2 inh,PLCg1 ctr,PLCbeta3 conf
O=C1CN=C(c2ccccc2)c2c(sc3c2CCCC3)N1,-8.2,-0.8,11.4*,2.4,9.3,-2.2
CN(C)CC1CSCCC1(O)c1ccccc1Cl (stereo not drawn),7.7,-1.3,9.9*,-6.0,-4.5,-1.0
N=c1c2c(-c3ccccc3)c(-c3ccccc3)n(Cc3ccccc3)c2ncn1C1CCC(O)CC1 (stereo not drawn),-2.8,/,-1.8,/,/,/
CN1CC(C(=O)c2cccs2)C(c2ccc(Cl)cc2)C1 (stereo not drawn),3.5,-0.5,2.5,-7.1,/,/
O=C(Cn1cnc2sc3c(c2c1=O)CCCC3)NCCC(=O)N1CCC2(CC1)OCCO2,0.3,0.4,9.7*,6.5,-9.7,-3.7
O=C1NCN(c2ccccc2)C12CCN(C(c1ccccc1OC(F)(F)F)c1nnnn1C1CCCC1)CC2 (stereo not drawn),6.2,/,10.6*,/,-2.1,-4.7
O=C(O)c1cc2ccccc2n1C1CCN(Cc2ccccc2)CC1,1.1,/,1.3,/,/,/
COC(=O)C1C(c2ccc(F)cc2)CC2CCC1N2C (stereo not drawn),1.4,/,0.7,/,/,/
C[C@]12CCC(=O)C=C1CC[C@@H]1C2CC[C@]2(C)C(=O)CCC12 (stereo partly drawn),3.5,-0.2,13.7*,6.8,-3.7,-4.7
COc1ccc2nc(-c3ccc(CN4CCC(n5nnc6ccccc65)CC4)cc3)c(-c3ccccc3)nc2c1,-57.8,/,-40.3,/,/,/
CCC(C)C1NC(=O)C(NC(=O)C(CC(C)C)N(C)C(=O)C2CCCN2C(=O)C(C)O)C(C)OC(=O)C(Cc2ccc(OC)cc2)N(C)C(=O)C2CCCN2C(=O)C(CC(C)C)NC(=O)[C@H](C)C(=O)[C@H](C(C)C)OC(=O)CC1O (stereo partly drawn),7.2,/,18.4*,-10.3,-4.4,0.2
CCc1cc(OC)c(CCN)cc1OC,-0.6,/,-3.1,/,/,/
CC(C)C(=O)N1CCN(CCN=Cc2c(O)n(C)c(=O)n(C)c2=O)CC1,4.2,-0.7,11.0*,3.0,-1.1,-0.5
CN(C)CC#CCC(O)(c1ccccc1)C1CCCC1 (stereo not drawn),12.8*,-0.4,5.8,1.9,-7.8,-3.3
COC(=O)C(O)(c1c(C)[nH]n(-c2ccccc2)c1=O)C(F)(F)F (stereo not drawn),6.5,0.0,9.2,5.9,/,/
O=c1[nH]c2ccccc2c(=O)n1-c1ccc(Cl)cc1Cl,11.2*,3.1,-0.1,-10.3,-6.1,14.2*
CC12CC[C@H]3[C@@H](CCC4(O)C[C@H](O)CCC34/C=N/NC(=O)c3ccccc3O)C1(O)CCC2C1=CC(=O)OC1 (stereo partly drawn),-20.3,-0.5,-4.4,-9.0,/,/
O=C1NCN(c2ccccc2)C12CCN(C(CCc1ccccc1)c1nnnn1C1CCCC1)CC2 (stereo not drawn),7.5,/,11.1*,/,-1.8,-0.3
CCN1CCN(Cc2cccnc2)CC1,1.9,-0.2,9.7*,-5.2,-6.0,-3.5
O=c1[nH]c(=O)n(Cc2ccco2)c(O)c1C=NCc1ccc2c(c1)OCO2,5.4,-0.4,9.7*,-7.8,-4.3,-3.3
NS(=O)(=O)c1nc[nH]c1[N+](=O)[O-],-1.5,/,11.3*,28.4,1.6,-4.8
O=C(c1cccs1)C1CN2CCC1CC2 (stereo not drawn),2.8,-1.4,10.2*,-9.5,-4.2,-0.9
COP(=O)(C(=O)Nc1ccccc1)C(CC(C)C)NC(=O)OCc1ccccc1 (stereo not drawn),2.1,/,2.2,/,/,/
O=c1[nH]c(=S)n(Cc2ccc(F)cc2)c(O)c1C=NCc1cccnc1,0.4,0.0,10.9*,25.1,-1.2,0.1
Cc1cccc(CS(=O)(=O)Cc2ccc(C(=O)N3CCC4(CC3)OCCO4)o2)c1,11.4*,1.3,13.8*,4.4,-5.6,-3.4
SMILES,PLCb3 inh,NTR1 ag,PLC-gamma1 inh,Arrestin-AP2 inh,PLCg1 ctr,PLCbeta3 conf
O=C(CNC(=O)OCc1ccccc1)NC(Cc1ccccc1)P(=O)(Oc1ccccc1)Oc1ccccc1 (stereo not drawn),-1.6,/,2.2,/,/,/
CCC(=O)N1CCN(CCN=Cc2c(O)n(C)c(=O)n(C)c2=O)CC1,-1.4,-0.3,-3.0,25.1,/,/
COC(=O)C12OCC34C(CC5C(C)=C(O)C(=O)CC5(C)C3C(O)C1O)OC(=O)C(OC(=O)/C=C(\C)C(C)C)C24 (stereo not drawn),8.2,/,13.1*,-3.8,-5.6,-1.7
COc1ccccc1-n1c(-c2ccoc2)nc2ccccc2c1=O,10.6*,0.0,7.7,20.3,-2.5,-6.8
O=C(NC(Cc1ccccc1)P(=O)(O)Oc1ccccc1)OCc1ccccc1 (stereo not drawn),1.1,/,3.5,/,/,/
Clc1ccc(CNCCc2ccc3c(c2)OCO3)cc1,-2.8,0.1,4.2,-6.6,/,/
Cc1ccc(OC(=O)N(C)C[C@H]2OCc3cnnn3CCCC(=O)N([C@H](C)CO)C[C@H]2C)cc1,2.3,/,-1.3,/,/,/
CCN1CCN(Cc2ccc(OC(F)(F)F)cc2)CC1,-3.8,0.6,0.9,4.8,/,/
Cc1sc2ncn(CC(=O)N3CCC4(CC3)OCCO4)c(=O)c2c1C,2.6,1.0,-0.8,-2.5,/,/
FC(F)(F)c1ccc(CNCCc2ccc3c(c2)OCO3)cc1,-3.6,3.8,10.9*,-3.0,-2.4,1.0
COc1ccccc1OCCCn1cc(C(=O)C2CC2)c2ccccc21,-8.4,3.4,-1.2,15.3,/,/
Clc1cc(Cl)cc(CN2Cc3cc(Br)ccc3-n3nncc3C2)c1,1.1,/,5.0,/,/,/
CC12CC[C@H]3[C@@H](CCC4(O)C[C@H](O)CCC34/C=N/NC(=O)c3ccccc3F)C1(O)CCC2C1=CC(=O)OC1 (stereo partly drawn),7.6,0.4,13.0*,6.5,-9.3,-4.2
COc1ccccc1OCCCn1cc(C(C)=O)c2ccccc21,-3.0,2.7,12.7*,7.2,-4.2,-7.7
CN(C)CC1CSCCC1(O)c1ccc(Cl)cc1 (stereo not drawn),3.5,-0.7,1.2,-10.6,/,/
Cc1ccc(OCC(=O)N2CCN(CC3CC4C=CC3C4)CC2)cc1 (stereo not drawn),-0.7,0.8,0.1,29.9,/,/
O=C(COc1ccccc1)N1CCN(CC2CC3C=CC2C3)CC1 (stereo not drawn),1.3,-0.4,16.0*,-0.1,-4.7,0.3
O=C1CC(=O)N(Cc2ccccc2)C(=O)N1,2.1,/,16.1*,-0.1,-1.7,-1.6
O=C1CN=C(c2cccs2)c2c(sc3c2CCCC3)N1,-4.9,/,1.2,-1.9,/,/
O=c1c2ccccc2nc(-c2ccoc2)n1-c1ccccc1Cl,2.5,-2.1,2.7,1.6,/,/
COc1cc(C(c2c(C)[nH]n(-c3ccccc3)c2=O)c2c(C)[nH]n(-c3ccccc3)c2=O)cc(OC)c1OC,-23.5,0.7,22.1*,12.4,2.3,0.4
COC(=O)C1C(OC(=O)c2ccccc2)CC2CCC1[N+]2(C)C (stereo not drawn),2.4,/,1.9,/,/,/
